The test system of data set [1] is Hepatitis C virus. Briefly: Antiviral activity against HCV infected in human clone A cells. The data set is classed as functional, Hepacivirus hominis. The method, boiled down: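 Clone A replicon cells seeded at 1500 cells/well. Compounds serially diluted in G418-free culture medium and added, then incubated 4 days at 37 °C in 5% CO2. HCV RNA quantified by real-time RT-PCR as ΔCt relative to the mean no-drug control.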

Data set [2] has as its system CCRF-CEM. Briefly: Cytotoxicity against human CEM cells assessed as inhibition of ribosomal DNA up to 100 uM. Format: cell-based. A digest of the protocol:
(§1)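 CEM or HepG2 cells at 1 × 10^4 per well, compound serially diluted from 100 μM, 14 days at 37 °C, 5% CO2. Medium with compound renewed on days 7 and 11. Total DNA extracted; mitochondrial COXII DNA and rDNA measured by multiplex quantitative PCR. ΔCt converted to log reduction, inhibition relative to untreated cells, and the 90% inhibitory concentration reported.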

Data set [3] concerns CCRF-CEM. Put plainly: Cytotoxicity against human CEM cells assessed as inhibition of mitochondrial DNA up to 100 uM. The data set is classed as cell-based. The method, boiled down:
as §1

Data set [4] has as its system Hepatitis C virus. Put plainly: Antiviral activity against HCV expressing NS5B polymerase S282T mutation infected in clone A cells. Format: functional, Hepacivirus hominis. The method, boiled down:
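Replicon cells seeded at 1500 (clone A) or 3000 (ET-lunet) per well. Serially diluted compound added in medium without G418, 4 days at 37 °C, 5% CO2. HCV RNA measured by real-time RT-PCR as ΔCt versus no-drug control. EC90 calculated; fold change of S282T mutant versus wild-type replicon EC90. At least three independent experiments.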

Data set [5] relates to Hepatitis C virus. Briefly: Antiviral activity against HCV infected in human ET-lunet cells. The data set is classed as functional, Hepacivirus hominis. The method, boiled down:
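ET-lunet replicon cells seeded at 3000 cells/well. Compounds serially diluted in culture medium without G418 and added to cells, which were incubated 4 days at 37 °C in 5% CO2. HCV RNA replication measured by quantitative real-time RT-PCR as ΔCt against the mean no-drug control threshold cycle. EC90, the concentration giving 90% inhibition, was calculated.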

The test system of data set [6] is Hepatitis C virus NS5B S96T/N142T mutant. Put plainly: Antiviral activity against HCV expressing NS5B polymerase S96T/N142T mutation infected in human ET-lunet cells.
Data set [7] in a line: Cytotoxicity against human HepG2 cells assessed as inhibition of mitochondrial DNA. The data set is classed as cell-based. The method, boiled down:
as §1

Data set [8] in a line: Cytotoxicity against human HepG2 cells assessed as inhibition of ribosomal DNA. The data set is classed as cell-based. The method, boiled down:
as §1

Structures are written as SMILES.

Turning to `CC(C)OC(=O)[C@H](C)N[P@@](=O)(OC[C@H]1O[C@@H](n2ccc(=O)[nH]c2=O)[C@](C)(F)[C@@H]1O)Oc1ccccc1`, the EC90 is 7.5 µM in data set [1] (Hepatitis C virus), > 100 µM in data set [4], 3.3 µM in data set [5] and 1.3 µM in data set [6]. The Activity result in data set [2] and in data set [3] was “Non-toxic” in each case.

For `CC(C)OC(=O)[C@H](C)N[P@](=O)(OC[C@H]1O[C@@H](n2ccc(=O)[nH]c2=O)[C@](C)(F)[C@@H]1O)Oc1ccccc1` [SOFOSBUVIR], the EC90 in data set [1] was found to be 0.42 µM; in data set [4], 7.8 µM; in data set [5] it was 0.23 µM; in data set [6], 0.11 µM. Besides, the Activity result in data set [2] and in data set [3] was “Non-toxic” throughout. Besides, the CC90 in data set [7] is 72.1 µM; in data set [8], 68.6 µM.

By EC90 is commonly meant the concentration needed for an effect of 90%.
